According to ChEMBL document CHEMBL1240337, “Identification of proteases that regulate erythrocyte rupture by the malaria parasite Plasmodium falciparum” (Nat Chem Biol, 2008):
One block for each compound: values may come before it. Activity calls are given as the source filed them. The calls are words filed in the database; no cut-off is given here.

How the values were obtained:
[1] = Cytotoxicity against african green monkey BSC1 cells after 24 hrs by celltiter glo assay; format: cell-based; conditions: chlorocebus aethiops, bsc-1, 24 h
Outline: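 BSC-1 African green monkey kidney epithelial cells exposed to compounds; viability read by CellTiter-Glo luminescence.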

[2] = system: Plasmodium falciparum; assay: Antiplasmodial activity against Plasmodium falciparum schizont infected in human erythrocytes assessed as inhibition of ring-stage parasite growth at 1 to 100 uM after 24 by propidium iodide staining-based FACS analysis; format: functional, organism-based
[3] = system: Plasmodium falciparum; assay: Antiplasmodial activity against Plasmodium falciparum schizont infected in human erythrocytes assessed as effect on schizont morphology at 1 to 100 uM after 24 by propidium iodide staining-based FACS analysis; format: functional, organism-based
[4] = system: Plasmodium falciparum; assay: Antiplasmodial activity against Plasmodium falciparum schizont infected in human erythrocytes assessed as effect on parasite ring-to-schizont morphology at 1 to 100 uM after 24 by propidium iodide staining-based FACS analysis; format: functional, organism-based
[5] = system: Plasmodium falciparum; assay: Antiplasmodial activity against Plasmodium falciparum schizont infected in human erythrocytes assessed as blockade of parasite-mediated rupture of erythrocytes after 24 by propidium iodide staining-based FACS analysis; format: functional, organism-based
Outline: (§1)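 Synchronous early schizonts (~36 h post invasion) exposed to inhibitor for 24 h at 37 °C. Cells fixed in 0.05% glutaraldehyde/PBS overnight at 4 °C, permeabilized with 0.25% Triton X-100 and stained with propidium iodide. Flow cytometry gated ring and schizont populations as fractions of total parasitemia, normalized to averaged DMSO wells. Triplicate runs.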

[6] = Inhibition of Plasmodium falciparum SUB1 by fluorescence spectrophotometry
Outline: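 Recombinant PfSUB1 cleavage of the fluorogenic peptide substrate pepF1-6R measured over a range of inhibitor concentrations. IC50 taken from the curve fit.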

[7] = target: T1, Protease, putative (Plasmodium falciparum 3D7) (UniProt Q8I1Y2); assay: Inhibition of Plasmodium falciparum 3D7 PFD0230c-mediated SERA5 processing at 1 1 to 100 uM after 6 to 8 hrs by SDS-PAGE
T1 sequence (whole entry): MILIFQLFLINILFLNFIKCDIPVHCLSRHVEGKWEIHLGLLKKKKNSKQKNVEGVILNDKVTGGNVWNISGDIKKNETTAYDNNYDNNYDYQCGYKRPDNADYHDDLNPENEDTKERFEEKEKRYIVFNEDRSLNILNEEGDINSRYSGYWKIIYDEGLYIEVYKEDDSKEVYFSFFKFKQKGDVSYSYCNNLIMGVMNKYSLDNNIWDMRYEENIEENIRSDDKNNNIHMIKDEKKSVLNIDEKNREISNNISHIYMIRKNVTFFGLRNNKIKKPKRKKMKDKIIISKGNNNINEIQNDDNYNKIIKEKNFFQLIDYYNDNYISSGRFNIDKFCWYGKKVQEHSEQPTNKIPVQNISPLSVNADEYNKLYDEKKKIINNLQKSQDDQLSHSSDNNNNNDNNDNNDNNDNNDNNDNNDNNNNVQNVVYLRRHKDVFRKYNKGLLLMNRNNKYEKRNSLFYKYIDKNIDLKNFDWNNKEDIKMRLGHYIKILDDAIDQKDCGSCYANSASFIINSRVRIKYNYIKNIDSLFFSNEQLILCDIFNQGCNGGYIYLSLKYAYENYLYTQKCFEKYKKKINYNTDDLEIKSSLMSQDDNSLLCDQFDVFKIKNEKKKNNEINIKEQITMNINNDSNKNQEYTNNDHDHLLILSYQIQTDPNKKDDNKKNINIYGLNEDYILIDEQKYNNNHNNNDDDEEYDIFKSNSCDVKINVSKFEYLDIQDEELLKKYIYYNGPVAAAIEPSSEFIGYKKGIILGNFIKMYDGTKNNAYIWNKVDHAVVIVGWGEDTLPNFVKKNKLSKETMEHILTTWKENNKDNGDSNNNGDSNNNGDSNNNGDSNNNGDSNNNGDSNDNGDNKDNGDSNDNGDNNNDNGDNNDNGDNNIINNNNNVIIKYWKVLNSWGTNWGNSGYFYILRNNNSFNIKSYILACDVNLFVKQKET
Outline: (§2)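 Percoll-enriched schizonts (36–40 h post invasion) treated with inhibitor for 6–8 h in serum-free RPMI. Medium run on 8% SDS-PAGE; schizont pellet solubilized in SDS loading buffer. SERA5 detected by western blot with a monoclonal recognizing the P50 product; PfSUB1 detected with antisera.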

[8] = system: Plasmodium falciparum; assay: Inhibition of Plasmodium falciparum SUB1-mediated SERA5 processing at 1 1 to 100 uM after 6 to 8 hrs by SDS-PAGE; outline: as §2
[9] = target: T1, Protease, putative (Plasmodium falciparum 3D7); assay: Inhibition of Plasmodium falciparum 3D7 PFD0230c-mediated rupture of infected human red blood cells at 10 uM after 24 hrs by giemsa staining
Outline: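 Giemsa-stained thin blood films were read from schizonts exposed at 36 h post invasion to 10 µM inhibitor, to assess rupture and morphology.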

[10] = target: T1, Protease, putative (Plasmodium falciparum 3D7); assay: Inhibition of Plasmodium falciparum 3D7 PFD0230c by fluorescence spectrophotometry
[11] = target: T1, Protease, putative (Plasmodium falciparum 3D7); assay: Inhibition of Plasmodium falciparum 3D7 PFD0230c-mediated rupture of infected human red blood cells after 24 hrs by propidium iodide staining-based FACS analysis; outline: as §1
[12] = target: T2, Probable cathepsin C (Plasmodium falciparum 3D7) (UniProt Q8IIJ9); assay: Inhibition of Plasmodium falciparum 3D7 cathepsin C by fluorescence spectrophotometry
T2 sequence (whole entry): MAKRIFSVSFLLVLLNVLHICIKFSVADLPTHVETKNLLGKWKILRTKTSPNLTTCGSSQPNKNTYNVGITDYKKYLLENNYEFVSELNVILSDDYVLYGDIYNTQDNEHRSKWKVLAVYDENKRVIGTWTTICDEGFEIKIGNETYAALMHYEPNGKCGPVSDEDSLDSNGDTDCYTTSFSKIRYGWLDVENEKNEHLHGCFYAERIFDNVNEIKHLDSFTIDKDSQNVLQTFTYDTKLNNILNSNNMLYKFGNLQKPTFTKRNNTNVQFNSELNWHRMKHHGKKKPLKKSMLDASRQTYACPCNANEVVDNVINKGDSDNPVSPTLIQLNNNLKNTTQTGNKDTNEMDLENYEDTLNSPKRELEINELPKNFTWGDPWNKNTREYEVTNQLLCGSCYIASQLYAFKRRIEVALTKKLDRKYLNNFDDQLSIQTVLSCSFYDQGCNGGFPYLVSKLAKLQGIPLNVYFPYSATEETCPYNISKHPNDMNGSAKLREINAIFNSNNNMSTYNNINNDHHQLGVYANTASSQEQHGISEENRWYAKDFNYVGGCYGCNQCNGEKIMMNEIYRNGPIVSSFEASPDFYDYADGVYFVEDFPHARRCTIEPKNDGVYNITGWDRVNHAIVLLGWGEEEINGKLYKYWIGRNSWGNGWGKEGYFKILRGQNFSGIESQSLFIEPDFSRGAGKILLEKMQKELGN

[13] = target: T3, Falcipain-3 (Plasmodium falciparum 3D7) (UniProt Q8IIL0); assay: Inhibition of Plasmodium falciparum 3D7 falcipain-3 by fluorescence spectrophotometry
T3 sequence (whole entry): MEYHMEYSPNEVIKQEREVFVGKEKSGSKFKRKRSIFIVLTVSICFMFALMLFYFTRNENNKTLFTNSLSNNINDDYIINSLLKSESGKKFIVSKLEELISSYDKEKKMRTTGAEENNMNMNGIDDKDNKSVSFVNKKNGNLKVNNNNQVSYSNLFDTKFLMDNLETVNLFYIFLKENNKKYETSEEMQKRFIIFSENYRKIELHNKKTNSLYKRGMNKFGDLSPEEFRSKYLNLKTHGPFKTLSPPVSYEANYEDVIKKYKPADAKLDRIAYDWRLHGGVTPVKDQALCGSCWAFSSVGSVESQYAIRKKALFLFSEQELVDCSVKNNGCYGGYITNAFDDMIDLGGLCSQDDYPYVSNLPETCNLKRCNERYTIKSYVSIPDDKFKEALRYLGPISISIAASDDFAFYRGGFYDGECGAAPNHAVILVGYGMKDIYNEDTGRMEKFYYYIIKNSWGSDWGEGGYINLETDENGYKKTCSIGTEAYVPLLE

[14] = system: Plasmodium falciparum; assay: Inhibition of Plasmodium falciparum 3D7 falcipain-2 by fluorescence spectrophotometry
[15] = target: T4, Cysteine proteinase falcipain-1 (Plasmodium falciparum 3D7) (UniProt Q8I6V0); assay: Inhibition of Plasmodium falciparum 3D7 falcipain-1 by fluorescence spectrophotometry
T4 sequence (whole entry): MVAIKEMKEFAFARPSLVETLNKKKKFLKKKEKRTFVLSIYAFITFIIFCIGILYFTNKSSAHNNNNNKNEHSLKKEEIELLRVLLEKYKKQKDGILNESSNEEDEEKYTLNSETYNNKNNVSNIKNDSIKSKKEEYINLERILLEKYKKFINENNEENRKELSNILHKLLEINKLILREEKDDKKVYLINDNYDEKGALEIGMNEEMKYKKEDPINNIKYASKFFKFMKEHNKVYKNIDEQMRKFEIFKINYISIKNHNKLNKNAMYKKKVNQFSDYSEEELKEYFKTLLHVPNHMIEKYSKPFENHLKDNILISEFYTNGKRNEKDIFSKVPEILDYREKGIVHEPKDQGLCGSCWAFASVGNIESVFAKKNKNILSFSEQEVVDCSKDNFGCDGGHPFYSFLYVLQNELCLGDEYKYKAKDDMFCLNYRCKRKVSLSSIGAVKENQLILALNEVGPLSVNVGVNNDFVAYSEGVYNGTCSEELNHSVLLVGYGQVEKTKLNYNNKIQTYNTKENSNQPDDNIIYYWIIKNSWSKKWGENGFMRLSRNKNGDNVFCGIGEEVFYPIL

[16] = target: T1, Protease, putative (Plasmodium falciparum 3D7); assay: Inhibition of Plasmodium falciparum 3D7 PFD0230c-mediated rupture of infected human red blood cells at 1 to 100 uM after 24 hrs by propidium iodide staining-based FACS analysis
Outline: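 Schizonts at 36 h post invasion treated in triplicate with 1–100 µM inhibitor for 24 h, then propidium iodide stained and analyzed by flow cytometry. Schizont accumulation is expressed as fold increase over the DMSO control.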

[17] = target: T5, Preprocathepsin c, putative (Plasmodium falciparum 3D7) (UniProt Q8I0V1); assay: Inhibition of Plasmodium falciparum 3D7 PFL2290w by fluorescence spectrophotometry
T5 sequence (whole entry): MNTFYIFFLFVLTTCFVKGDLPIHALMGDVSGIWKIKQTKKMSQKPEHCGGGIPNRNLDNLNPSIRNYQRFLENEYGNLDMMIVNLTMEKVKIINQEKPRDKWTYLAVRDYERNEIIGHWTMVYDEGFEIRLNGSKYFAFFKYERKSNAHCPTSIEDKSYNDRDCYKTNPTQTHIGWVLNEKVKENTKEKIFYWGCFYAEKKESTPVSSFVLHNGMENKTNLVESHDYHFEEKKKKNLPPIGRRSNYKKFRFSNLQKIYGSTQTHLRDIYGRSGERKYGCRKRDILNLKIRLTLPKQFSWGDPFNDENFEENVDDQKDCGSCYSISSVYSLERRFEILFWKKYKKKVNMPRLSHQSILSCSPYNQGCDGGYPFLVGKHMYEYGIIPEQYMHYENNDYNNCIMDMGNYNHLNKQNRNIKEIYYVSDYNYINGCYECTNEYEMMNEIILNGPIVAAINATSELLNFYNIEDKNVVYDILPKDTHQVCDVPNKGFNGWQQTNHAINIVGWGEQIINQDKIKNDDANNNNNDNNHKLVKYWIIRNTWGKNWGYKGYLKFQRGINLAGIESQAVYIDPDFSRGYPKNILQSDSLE

[18] = system: Plasmodium falciparum; assay: Inhibition of Plasmodium falciparum SUB1-mediated rupture of infected human red blood cells at 50 uM after 24 hrs by propidium iodide staining-based FACS analysis
Outline: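 Early schizonts (~36 h post invasion) given 50 µM compound (final) for 24 h at 37 °C, then glutaraldehyde-fixed, Triton-permeabilized and propidium iodide stained. Flow cytometric schizont fraction normalized to DMSO controls.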

[19] = system: Plasmodium falciparum; assay: Displacement of JCP104 from Plasmodium falciparum SUB1 at 50 uM by SDS-PAGE

EC50 [5]: 22 µM
IC50 [6]: 18 µM
inhibition [7]: Active
inhibition [8]: Active
Structure (SMILES): O=C(CCCCCNC(=O)CCCC[C@H]1SC[C@H]2NC(=O)N[C@H]21)NCCCCCC(=O)Nc1ccc2c(Cl)c(OCCc3ccccc3)oc(=O)c2c1
Activity [1]: Non-toxic
inhibition [2]: Active
Activity [3]: inactive
Activity [4]: inactive

inhibition [9]: Active
Structure (SMILES): CCOC(=O)[C@H]1O[C@@H]1C(=O)N[C@H](C(=O)NCCc1ccc(O)cc1)[C@@H](C)CC

inhibition [10]: Active
inhibition [11]: Dose-dependent effect
inhibition [9]: Active
inhibition [7]: Active
inhibition [8]: Active
Structure (SMILES): N[C@@H](Cc1ccc(O)c([N+](=O)[O-])c1)C(=O)N[C@H](/C=C/S(=O)(=O)c1ccccc1)CCc1ccccc1

inhibition [12]: Active
inhibition [13]: inactive
inhibition [15]: Active
inhibition [16]: inactive
inhibition [9]: inactive
inhibition [7]: Active
inhibition [8]: Active
Structure (SMILES): O=C(N[C@H](/C=C/S(=O)(=O)c1ccccc1)CCc1ccccc1)C1CCCN1 (stereo not given in full)
inhibition [14]: inactive

inhibition [12]: Active
inhibition [17]: Active
Structure (SMILES): NC(=O)[C@H](Cc1ccc(O)cc1)NC(=O)CCCCCCCCCCS(=O)(=O)/C=C/[C@H](CCc1ccccc1)NC(=O)[C@@H](N)Cc1ccc(O)c([N+](=O)[O-])c1

Activity [18]: Active
inhibition [18]: Active
Activity [19]: Active
Structure (SMILES): O=C(CCCC[C@H]1SC[C@H]2NC(=O)N[C@H]21)NCCCCCC(=O)Nc1ccc2c(Cl)c(OCCc3ccccc3)oc(=O)c2c1

Activity [18]: Active
inhibition [18]: Active
Activity [19]: Active
Structure (SMILES): O=C(CCCC[C@H]1SC[C@H]2NC(=O)N[C@H]21)Nc1ccc2c(Cl)c(OCCc3ccccc3)oc(=O)c2c1
